Measured values published in ChEMBL document CHEMBL5058577, “EUbOPEN Chemogenomics Library 2 (Multiplex)” (2022).

Tested on: Fibroblast
Experiment: Multiplex assay against human fibroblast
Type: toxicity, cell-based
In short: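 Hoechst33342, BioTracker Green Microtubule Cytoskeleton Dye, MitoTracker Red and Annexin V Alexa Fluor 680 were added to live cells at seeding, and imaging on a CQ1 microscope at 37°C and 5% CO2 followed compound addition. Gating by CellPathfinder machine learning separated cells into Hoechst high-intensity objects or normal cells, then normal cells into healthy, pyknosed or fragmented nuclei, then pyknosed cells into mitotic or apoptotic. Per cents of healthy-nucleus cells are reported for the tubulin, mitochondrial-mass and membrane-permeability phenotypes.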

[1] = 12 h, 1 µM, compound concentration 1 uM, replicate 1
[2] = 12 h, 1 µM, compound concentration 1 uM, replicate 2
[3] = 12 h, 10 µM, compound concentration 10 uM, replicate 1
[4] = 12 h, 10 µM, compound concentration 10 uM, replicate 2
[5] = 24 h, 1 µM, compound concentration 1 uM, replicate 1
[6] = 24 h, 1 µM, compound concentration 1 uM, replicate 2
[7] = 24 h, 10 µM, compound concentration 10 uM, replicate 1
[8] = 24 h, 10 µM, compound concentration 10 uM, replicate 2
[9] = 48 h, 1 µM, compound concentration 1 uM, replicate 1
[10] = 48 h, 1 µM, compound concentration 1 uM, replicate 2
[11] = 48 h, 10 µM, compound concentration 10 uM, replicate 1
[12] = 48 h, 10 µM, compound concentration 10 uM, replicate 2

Cc1c(CC(=O)O)c2cccnc2n1Cc1ccc(S(C)(=O)=O)cc1C(F)(F)F [FEVIPIPRANT]
Population Apoptotic (%) [1]: 44%
Population Fragmented Nuclei (%) [1]: 22%
Population Healthy Nuclei (%) [1]: 60%
Population Hoechst High Intensity Objects (%) [1]: 3%
Population Membrane Permeable-Phenotype (%) [1]: 1%
Population Mitochondria Different-Phenotype (%) [1]: 3%
Population Mitotic Cells (%) [1]: 55%
Population Normal (%) [1]: 96%
Population Pyknosed Nuclei (%) [1]: 18%
Population Tubulin-Different-Phenotype (%) [1]: 20%
Total Cell Count [1]: 156
Population Apoptotic (%) [2]: 25%
Population Fragmented Nuclei (%) [2]: 33%
Population Healthy Nuclei (%) [2]: 48%
Population Membrane Permeable-Phenotype (%) [2]: 13%
Population Mitochondria Different-Phenotype (%) [2]: 12%
Population Mitotic Cells (%) [2]: 74%
Population Pyknosed Nuclei (%) [2]: 17%
Population Tubulin-Different-Phenotype (%) [2]: 56%
Population Apoptotic (%) [3]: 34%
Population Fragmented Nuclei (%) [3]: 10%
Population Healthy Nuclei (%) [3]: 71%
Population Hoechst High Intensity Objects (%) [3]: 3%
Population Membrane Permeable-Phenotype (%) [3]: 1%
Population Mitochondria Different-Phenotype (%) [3]: 4%
Population Mitotic Cells (%) [3]: 65%
Population Normal (%) [3]: 96%
Population Pyknosed Nuclei (%) [3]: 17%
Population Tubulin-Different-Phenotype (%) [3]: 25%
Total Cell Count [3]: 132
Population Apoptotic (%) [4]: 22%
Population Fragmented Nuclei (%) [4]: 21%
Population Healthy Nuclei (%) [4]: 54%
Population Hoechst High Intensity Objects (%) [4]: 5%
Population Membrane Permeable-Phenotype (%) [4]: 9%
Population Mitochondria Different-Phenotype (%) [4]: 6%
Population Mitotic Cells (%) [4]: 77%
Population Normal (%) [4]: 94%
Population Pyknosed Nuclei (%) [4]: 23%
Population Tubulin-Different-Phenotype (%) [4]: 55%
Total Cell Count [4]: 139
Population Apoptotic (%) [5]: 55%
Population Fragmented Nuclei (%) [5]: 14%
Population Healthy Nuclei (%) [5]: 66%
Population Hoechst High Intensity Objects (%) [5]: 3%
Population Membrane Permeable-Phenotype (%) [5]: 1%
Population Mitochondria Different-Phenotype (%) [5]: 5%
Population Mitotic Cells (%) [5]: 44%
Population Normal (%) [5]: 96%
Population Pyknosed Nuclei (%) [5]: 19%
Population Tubulin-Different-Phenotype (%) [5]: 23%
Total Cell Count [5]: 156
Population Apoptotic (%) [6]: 52%
Population Fragmented Nuclei (%) [6]: 35%
Population Healthy Nuclei (%) [6]: 47%
Population Membrane Permeable-Phenotype (%) [6]: 4%
Population Mitochondria Different-Phenotype (%) [6]: 8%
Population Mitotic Cells (%) [6]: 48%
Population Pyknosed Nuclei (%) [6]: 17%
Population Tubulin-Different-Phenotype (%) [6]: 50%
Total Cell Count [6]: 150
Population Apoptotic (%) [7]: 57%
Population Fragmented Nuclei (%) [7]: 16%
Population Healthy Nuclei (%) [7]: 67%
Population Hoechst High Intensity Objects (%) [7]: 1%
Population Membrane Permeable-Phenotype (%) [7]: 1%
Population Mitochondria Different-Phenotype (%) [7]: 2%
Population Mitotic Cells (%) [7]: 42%
Population Normal (%) [7]: 98%
Population Pyknosed Nuclei (%) [7]: 16%
Population Tubulin-Different-Phenotype (%) [7]: 24%
Total Cell Count [7]: 130
Population Apoptotic (%) [8]: 31%
Population Fragmented Nuclei (%) [8]: 22%
Population Healthy Nuclei (%) [8]: 55%
Population Hoechst High Intensity Objects (%) [8]: 7%
Population Membrane Permeable-Phenotype (%) [8]: 5%
Population Mitochondria Different-Phenotype (%) [8]: 5%
Population Mitotic Cells (%) [8]: 68%
Population Normal (%) [8]: 92%
Population Pyknosed Nuclei (%) [8]: 21%
Population Tubulin-Different-Phenotype (%) [8]: 52%
Total Cell Count [8]: 146
Population Apoptotic (%) [9]: 65%
Population Fragmented Nuclei (%) [9]: 16%
Population Healthy Nuclei (%) [9]: 67%
Population Hoechst High Intensity Objects (%) [9]: 5%
Population Membrane Permeable-Phenotype (%) [9]: 0%
Population Mitochondria Different-Phenotype (%) [9]: 4%
Population Mitotic Cells (%) [9]: 35%
Population Normal (%) [9]: 94%
Population Pyknosed Nuclei (%) [9]: 16%
Population Tubulin-Different-Phenotype (%) [9]: 16%
Total Cell Count [9]: 132
Population Apoptotic (%) [10]: 63%
Population Fragmented Nuclei (%) [10]: 39%
Population Healthy Nuclei (%) [10]: 47%
Population Hoechst High Intensity Objects (%) [10]: 6%
Population Membrane Permeable-Phenotype (%) [10]: 4%
Population Mitochondria Different-Phenotype (%) [10]: 8%
Population Mitotic Cells (%) [10]: 36%
Population Normal (%) [10]: 93%
Population Pyknosed Nuclei (%) [10]: 12%
Population Tubulin-Different-Phenotype (%) [10]: 47%
Total Cell Count [10]: 157
Population Apoptotic (%) [11]: 73%
Population Fragmented Nuclei (%) [11]: 22%
Population Healthy Nuclei (%) [11]: 62%
Population Hoechst High Intensity Objects (%) [11]: 2%
Population Membrane Permeable-Phenotype (%) [11]: 0%
Population Mitochondria Different-Phenotype (%) [11]: 3%
Population Mitotic Cells (%) [11]: 26%
Population Normal (%) [11]: 97%
Population Pyknosed Nuclei (%) [11]: 14%
Population Tubulin-Different-Phenotype (%) [11]: 29%
Total Cell Count [11]: 132
Population Apoptotic (%) [12]: 58%
Population Fragmented Nuclei (%) [12]: 32%
Population Healthy Nuclei (%) [12]: 53%
Population Membrane Permeable-Phenotype (%) [12]: 3%
Population Mitochondria Different-Phenotype (%) [12]: 2%
Population Mitotic Cells (%) [12]: 41%
Population Tubulin-Different-Phenotype (%) [12]: 52%
Total Cell Count [12]: 171
